Data reported in ChEMBL document CHEMBL1155250, “Novel 1-aminoethyl-3-arylsulfonyl-1H-pyrrolo[2,3-b]pyridines are potent 5-HT(6) agonists” (Bioorg Med Chem, 2009).
Each block holds one molecule with its values, some of them ahead of it.

Legend:
[1] = biological target: T1, 5-hydroxytryptamine receptor 6 (Homo sapiens, UniProt P50406); assay: Displacement of [3H]LSD from human cloned 5HT6 receptor expressed in HeLa cells; assay type: cell-based
Summary of the method: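 Radioligand binding used human 5-HT6 receptor stably expressed in HeLa cells with [3H]LSD as the radioligand. Affinity is reported as Ki.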

[2] = biological target: T1, 5-hydroxytryptamine receptor 6; assay: Agonist activity at human cloned 5HT6 receptor expressed in HeLa cells assessed as induction of adenylyl cyclase activity by RIA relative to serotonin; assay type: functional, cell-based
Summary of the method: (§1)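 Transfected HeLa cells expressing human 5-HT6 were washed with Krebs buffer and preincubated 5 min at 37 °C in Krebs with 500 µM IBMX. They were then stimulated 10 min at 37 °C with compound over 0.1–10000 nM. Agonist potency came from concentration–response curves, and percent efficacy was taken relative to a serotonin maximal response.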

[3] = biological target: T1, 5-hydroxytryptamine receptor 6; assay: Agonist activity at human cloned 5HT6 receptor expressed in HeLa cells assessed as induction of adenylyl cyclase activity by RIA; assay type: functional, cell-based; summary of the method: as §1
[4] = biological target: T1, 5-hydroxytryptamine receptor 6; assay: Antagonist activity at human cloned 5HT6 receptor expressed in HeLa cells assessed as inhibition of adenylyl cyclase activity by RIA; assay type: functional, cell-based
[5] = biological target: T1, 5-hydroxytryptamine receptor 6; assay: Antagonist activity at human cloned 5HT6 receptor expressed in HeLa cells assessed as inhibition of adenylyl cyclase activity by RIA relative to serotonin; assay type: functional, cell-based
Homo sapiens [6] = organism: Homo sapiens; assay: Selectivity ratio of IC50 for human cloned 5HT7 receptor to human cloned 5HT6 receptor
D(4) dopamine receptor = biological target: T2, D(4) dopamine receptor (Homo sapiens, UniProt P21917); assay: Displacement of [3H]spiperone from human cloned dopamine D4 receptor expressed in CHO-K1 cells; assay type: cell-based
T2 sequence (P21917 whole entry): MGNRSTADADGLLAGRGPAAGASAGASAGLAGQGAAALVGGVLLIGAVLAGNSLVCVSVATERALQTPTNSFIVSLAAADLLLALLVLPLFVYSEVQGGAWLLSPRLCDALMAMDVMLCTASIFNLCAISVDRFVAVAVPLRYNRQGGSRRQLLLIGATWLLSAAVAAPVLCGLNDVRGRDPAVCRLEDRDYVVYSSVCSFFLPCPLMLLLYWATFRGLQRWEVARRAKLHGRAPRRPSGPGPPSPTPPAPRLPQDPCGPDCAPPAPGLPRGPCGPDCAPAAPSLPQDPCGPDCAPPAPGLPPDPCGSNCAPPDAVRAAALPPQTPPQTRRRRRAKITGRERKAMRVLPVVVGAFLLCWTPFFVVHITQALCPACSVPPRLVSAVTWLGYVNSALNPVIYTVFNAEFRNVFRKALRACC
Summary of the method: (§2)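 Binding selectivity used stably expressed human receptors, 5-HT in CHO cells and dopamine in CHO-K1. Radioligands: [125I]DOI for 5-HT2A (agonist radioligand), [3H]-5-HT for 5-HT2C, [3H]LSD for 5-HT7, [3H]spiperone for D2, D3 and D4. Values are IC50 in nM.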

Homo sapiens [7] = organism: Homo sapiens; assay: Selectivity ratio of IC50 for human cloned 5HT2C receptor to human cloned 5HT6 receptor
[8] = biological target: T3, 5-hydroxytryptamine receptor 2C (Homo sapiens, UniProt P28335); assay: Displacement of [3H]5-HT from human cloned 5HT2C receptor expressed in CHO cells; assay type: cell-based; summary of the method: as §2
T3 sequence (P28335 whole entry): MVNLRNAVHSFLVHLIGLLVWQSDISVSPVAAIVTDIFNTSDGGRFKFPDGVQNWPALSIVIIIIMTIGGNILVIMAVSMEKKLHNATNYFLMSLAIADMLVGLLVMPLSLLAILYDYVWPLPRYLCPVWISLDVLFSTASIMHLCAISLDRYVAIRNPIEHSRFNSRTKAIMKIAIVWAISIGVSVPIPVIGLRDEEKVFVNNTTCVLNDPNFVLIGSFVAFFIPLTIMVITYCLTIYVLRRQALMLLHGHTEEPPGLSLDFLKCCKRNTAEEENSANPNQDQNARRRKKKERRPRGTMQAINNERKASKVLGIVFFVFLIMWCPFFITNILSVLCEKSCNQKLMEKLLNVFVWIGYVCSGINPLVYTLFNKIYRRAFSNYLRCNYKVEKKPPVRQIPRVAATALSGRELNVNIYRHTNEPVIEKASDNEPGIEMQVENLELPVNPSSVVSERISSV

[9] = biological target: 5-hydroxytryptamine receptor 7 (Homo sapiens, UniProt P34969); assay: Displacement of [3H]LSD from human cloned 5HT7 receptor expressed in CHO cells; assay type: cell-based; summary of the method: as §2
5-hydroxytryptamine receptor 7, sequence (P34969 whole entry): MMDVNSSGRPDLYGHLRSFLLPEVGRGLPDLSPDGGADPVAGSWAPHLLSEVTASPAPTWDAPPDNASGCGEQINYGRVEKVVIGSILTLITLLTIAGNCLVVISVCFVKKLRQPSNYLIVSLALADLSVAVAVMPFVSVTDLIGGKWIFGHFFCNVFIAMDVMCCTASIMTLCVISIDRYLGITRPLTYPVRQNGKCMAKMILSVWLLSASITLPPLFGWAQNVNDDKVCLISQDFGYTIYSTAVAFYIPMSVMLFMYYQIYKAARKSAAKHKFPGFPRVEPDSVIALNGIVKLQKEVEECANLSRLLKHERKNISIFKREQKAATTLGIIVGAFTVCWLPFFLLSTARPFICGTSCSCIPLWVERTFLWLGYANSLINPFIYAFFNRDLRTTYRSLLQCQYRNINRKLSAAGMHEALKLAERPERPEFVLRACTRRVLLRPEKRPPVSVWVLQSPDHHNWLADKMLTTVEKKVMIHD

Homo sapiens [10] = organism: Homo sapiens; assay: Selectivity ratio of IC50 for human cloned 5HT1D receptor to human cloned 5HT6 receptor
[11] = biological target: 5-hydroxytryptamine receptor 1D (Homo sapiens) (UniProt P28221); assay: Displacement of [3H]5-HT from human cloned 5HT1D receptor expressed in CHO cells at 1 uM; assay type: cell-based
5-hydroxytryptamine receptor 1D (Homo sapiens), sequence (P28221 whole entry): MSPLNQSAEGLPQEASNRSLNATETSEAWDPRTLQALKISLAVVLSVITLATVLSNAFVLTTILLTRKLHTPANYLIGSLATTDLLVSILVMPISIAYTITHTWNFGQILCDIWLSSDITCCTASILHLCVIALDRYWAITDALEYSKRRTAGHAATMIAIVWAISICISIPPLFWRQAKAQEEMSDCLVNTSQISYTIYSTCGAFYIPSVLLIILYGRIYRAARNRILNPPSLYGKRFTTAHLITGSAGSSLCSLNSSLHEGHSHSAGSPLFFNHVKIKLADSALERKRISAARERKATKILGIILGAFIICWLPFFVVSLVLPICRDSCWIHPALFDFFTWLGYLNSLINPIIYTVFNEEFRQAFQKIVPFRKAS
Summary of the method: (§3)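 Human 5-HT1B, 5-HT1D and 5-HT1F receptors were stably expressed in CHO cells and labelled with [3H]-5-HT. Results are given as percent inhibition at a single 1 µM concentration.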

[12] = biological target: 5-hydroxytryptamine receptor 2A (Homo sapiens, UniProt P28223); assay: Displacement of [125I]DOI from human cloned 5HT2A receptor expressed in CHO cells; assay type: cell-based; summary of the method: as §2
5-hydroxytryptamine receptor 2A, sequence (P28223 whole entry): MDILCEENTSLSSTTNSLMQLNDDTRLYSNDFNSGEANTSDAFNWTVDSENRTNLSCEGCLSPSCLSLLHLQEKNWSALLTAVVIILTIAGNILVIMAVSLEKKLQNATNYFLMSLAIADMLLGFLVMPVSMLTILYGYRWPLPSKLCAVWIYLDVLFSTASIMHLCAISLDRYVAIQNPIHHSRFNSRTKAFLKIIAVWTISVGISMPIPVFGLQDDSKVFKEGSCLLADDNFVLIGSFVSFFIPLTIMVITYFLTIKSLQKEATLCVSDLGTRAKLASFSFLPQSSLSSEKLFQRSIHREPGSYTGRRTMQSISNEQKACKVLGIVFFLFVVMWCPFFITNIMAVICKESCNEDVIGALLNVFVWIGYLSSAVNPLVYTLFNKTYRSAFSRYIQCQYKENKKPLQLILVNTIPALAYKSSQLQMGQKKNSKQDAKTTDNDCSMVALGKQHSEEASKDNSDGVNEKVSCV

D(3) dopamine receptor = D(3) dopamine receptor (Homo sapiens, UniProt P35462); assay: Displacement of [3H]spiperone from human cloned dopamine D3 receptor expressed in CHO-K1 cells; assay type: cell-based; summary of the method: as §2
D(3) dopamine receptor, sequence (P35462 whole entry): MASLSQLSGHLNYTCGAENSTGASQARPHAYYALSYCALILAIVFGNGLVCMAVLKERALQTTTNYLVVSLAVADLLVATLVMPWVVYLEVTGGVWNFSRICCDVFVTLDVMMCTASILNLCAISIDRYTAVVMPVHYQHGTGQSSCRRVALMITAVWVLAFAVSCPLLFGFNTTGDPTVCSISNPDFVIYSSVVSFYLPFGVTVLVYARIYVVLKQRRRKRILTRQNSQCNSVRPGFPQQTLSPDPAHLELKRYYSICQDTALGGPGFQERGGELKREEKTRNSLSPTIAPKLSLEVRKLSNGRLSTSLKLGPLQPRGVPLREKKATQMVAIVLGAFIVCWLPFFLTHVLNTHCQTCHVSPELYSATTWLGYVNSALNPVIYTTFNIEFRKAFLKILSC

[13] = biological target: 5-hydroxytryptamine receptor 1B (Homo sapiens) (UniProt P28222); assay: Displacement of [3H]5-HT from human cloned 5HT1B receptor expressed in CHO cells at 1 uM; assay type: cell-based; summary of the method: as §3
5-hydroxytryptamine receptor 1B (Homo sapiens), sequence (P28222 whole entry): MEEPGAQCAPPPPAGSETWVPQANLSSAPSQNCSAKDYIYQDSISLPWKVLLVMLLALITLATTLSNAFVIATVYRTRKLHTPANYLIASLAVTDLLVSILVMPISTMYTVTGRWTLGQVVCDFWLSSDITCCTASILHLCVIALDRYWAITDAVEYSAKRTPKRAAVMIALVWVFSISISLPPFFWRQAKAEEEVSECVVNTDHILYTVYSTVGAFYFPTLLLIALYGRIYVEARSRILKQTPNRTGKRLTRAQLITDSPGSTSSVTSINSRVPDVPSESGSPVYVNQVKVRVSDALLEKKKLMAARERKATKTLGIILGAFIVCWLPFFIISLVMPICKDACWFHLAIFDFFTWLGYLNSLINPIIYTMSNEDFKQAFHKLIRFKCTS

Homo sapiens [14] = organism: Homo sapiens; assay: Selectivity ratio of IC50 for human cloned 5HT1F receptor to human cloned 5HT6 receptor
Homo sapiens [15] = organism: Homo sapiens; assay: Selectivity ratio of IC50 for human cloned dopamine D3 receptor to human cloned 5HT6 receptor
Homo sapiens [16] = organism: Homo sapiens; assay: Selectivity ratio of IC50 for human cloned 5HT2A receptor to human cloned 5HT6 receptor
Homo sapiens [17] = organism: Homo sapiens; assay: Selectivity ratio of IC50 for human cloned 5HT1B receptor to human cloned 5HT6 receptor
D(2) dopamine receptor = D(2) dopamine receptor (Homo sapiens, UniProt P14416); assay: Displacement of [3H]spiperone from human cloned dopamine D2 receptor expressed in CHO-K1 cells; assay type: cell-based; summary of the method: as §2
D(2) dopamine receptor, sequence (P14416 whole entry): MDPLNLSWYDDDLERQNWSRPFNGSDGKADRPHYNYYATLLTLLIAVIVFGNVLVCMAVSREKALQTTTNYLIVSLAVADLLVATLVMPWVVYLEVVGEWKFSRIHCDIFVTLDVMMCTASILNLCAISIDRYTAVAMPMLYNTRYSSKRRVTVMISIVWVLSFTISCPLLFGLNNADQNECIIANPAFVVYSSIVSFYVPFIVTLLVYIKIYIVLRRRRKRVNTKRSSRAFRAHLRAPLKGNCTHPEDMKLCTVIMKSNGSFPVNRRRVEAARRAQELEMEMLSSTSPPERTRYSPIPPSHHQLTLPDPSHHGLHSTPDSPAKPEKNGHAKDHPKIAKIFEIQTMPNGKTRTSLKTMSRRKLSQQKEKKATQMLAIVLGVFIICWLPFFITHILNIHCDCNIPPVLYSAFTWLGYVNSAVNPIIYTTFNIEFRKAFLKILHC

Homo sapiens [18] = organism: Homo sapiens; assay: Selectivity ratio of IC50 for human cloned dopamine D2 receptor to human cloned 5HT6 receptor
[19] = biological target: T4, 5-hydroxytryptamine receptor 1F (Homo sapiens) (UniProt P30939); assay: Displacement of [3H]5-HT from human cloned 5HT1F receptor expressed in CHO cells at 1 uM; assay type: cell-based; summary of the method: as §3
T4 sequence (whole entry): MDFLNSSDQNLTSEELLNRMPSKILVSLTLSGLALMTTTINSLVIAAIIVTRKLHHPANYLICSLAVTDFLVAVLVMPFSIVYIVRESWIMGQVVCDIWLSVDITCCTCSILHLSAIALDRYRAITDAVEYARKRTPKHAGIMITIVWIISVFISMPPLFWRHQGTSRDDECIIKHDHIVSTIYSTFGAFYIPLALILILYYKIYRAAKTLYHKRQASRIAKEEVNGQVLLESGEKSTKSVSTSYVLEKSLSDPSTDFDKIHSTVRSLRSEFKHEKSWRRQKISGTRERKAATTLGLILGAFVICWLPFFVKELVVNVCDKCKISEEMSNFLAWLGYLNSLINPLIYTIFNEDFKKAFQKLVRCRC

Homo sapiens [20] = organism: Homo sapiens; assay: Selectivity ratio of IC50 for human cloned dopamine D4 receptor to human cloned 5HT6 receptor

T1 sequence (P50406 whole entry): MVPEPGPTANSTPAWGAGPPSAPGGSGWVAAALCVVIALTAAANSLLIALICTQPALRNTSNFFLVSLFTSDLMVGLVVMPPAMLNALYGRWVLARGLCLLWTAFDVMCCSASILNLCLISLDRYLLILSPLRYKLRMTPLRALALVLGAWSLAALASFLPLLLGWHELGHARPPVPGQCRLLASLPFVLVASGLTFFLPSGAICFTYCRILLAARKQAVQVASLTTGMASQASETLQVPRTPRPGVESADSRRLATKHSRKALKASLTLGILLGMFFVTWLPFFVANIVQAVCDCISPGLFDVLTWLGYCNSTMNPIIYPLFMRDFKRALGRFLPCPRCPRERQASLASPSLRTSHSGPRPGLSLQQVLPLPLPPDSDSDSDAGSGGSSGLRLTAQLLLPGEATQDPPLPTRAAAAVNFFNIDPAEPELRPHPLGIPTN

SMILES: CN(C)CCn1cc(S(=O)(=O)c2cc(Cl)ccc2Cl)c2cccnc21
Ki [1]: 11.7 nM | IC50 [4]: 15 nM | Imax [5]: 97%

SMILES: CN(C)CCn1cc(S(=O)(=O)c2ccc(F)cc2)c2cccnc21
Ki [1]: 45 nM | Emax [2]: 84% | EC50 [3]: 30 nM

SMILES: NCCn1cc(S(=O)(=O)c2cccc(F)c2)c2cccnc21
Ki [1]: 4.7 nM | Emax [2]: 100% | EC50 [3]: 24 nM

SMILES: CN(C)CCn1cc(S(=O)(=O)c2ccc(Cl)s2)c2cccnc21
Ki [1]: 3.3 nM | Emax [2]: 93% | EC50 [3]: 32 nM

SMILES: NCCn1cc(S(=O)(=O)c2ccccc2)c2ccccc21
Emax [2]: 67% | EC50 [3]: 178 nM

SMILES: CNCCn1cc(S(=O)(=O)c2cccc(F)c2)c2cccnc21
IC50 [4]: 6.2 nM | Imax [5]: 93%

SMILES: CN(C)CCn1cc(S(=O)(=O)c2cccs2)c2cccnc21
Emax [2]: 74% | EC50 [3]: 154 nM

SMILES: CN(C)CCn1cc(S(=O)(=O)c2cccc(Cl)c2)c2cccnc21
Ratio IC50 (Homo sapiens [6]): > 50 | Ki [1]: 2.3 nM | IC50 (D(4) dopamine receptor): > 5000 nM | Ratio IC50 (Homo sapiens [7]): > 50 | IC50 [8]: 477 nM | IC50 [9]: 1220 nM | Ratio IC50 (Homo sapiens [10]): > 50 | Emax [2]: 86% | inhibition [11]: 10% | IC50 [12]: 131 nM | IC50 (D(3) dopamine receptor): > 5000 nM | inhibition [13]: 46% | Ratio IC50 (Homo sapiens [14]): > 50 | Ratio IC50 (Homo sapiens [15]): > 50 | Ratio IC50 (Homo sapiens [16]): > 50 | Ratio IC50 (Homo sapiens [17]): > 50 | EC50 [3]: 15 nM | IC50 (D(2) dopamine receptor): > 5000 nM | Ratio IC50 (Homo sapiens [18]): > 50 | inhibition [19]: 29% | Ratio IC50 (Homo sapiens [20]): > 50

SMILES: NCCn1cc(S(=O)(=O)c2ccccc2)c2cccnc21
Ratio IC50 (Homo sapiens [6]): > 50 | Ki [1]: 5.5 nM | IC50 (D(4) dopamine receptor): > 5000 nM | Ratio IC50 (Homo sapiens [7]): > 50 | IC50 [8]: > 5000 nM | IC50 [9]: > 5000 nM | Ratio IC50 (Homo sapiens [10]): > 50 | Emax [2]: 100% | inhibition [11]: 16% | IC50 [12]: > 5000 nM | IC50 (D(3) dopamine receptor): > 5000 nM | inhibition [13]: 11% | Ratio IC50 (Homo sapiens [14]): > 50 | Ratio IC50 (Homo sapiens [15]): > 50 | Ratio IC50 (Homo sapiens [16]): > 50 | Ratio IC50 (Homo sapiens [17]): > 50 | EC50 [3]: 27 nM | IC50 (D(2) dopamine receptor): > 5000 nM | Ratio IC50 (Homo sapiens [18]): > 50 | inhibition [19]: 14% | Ratio IC50 (Homo sapiens [20]): > 50

Other lines, results leading:

Ki [1]: 2.1 nM | Emax [2]: 97% | EC50 [3]: 85 nM
SMILES: NCCn1cc(S(=O)(=O)c2ccccc2C(F)(F)F)c2cccnc21

Ki [1]: 0.9 nM | IC50 [4]: 5.4 nM | Imax [5]: 89%
SMILES: CNCCn1cc(S(=O)(=O)c2c(Cl)nc3sccn23)c2cccnc21

Ki [1]: 2.1 nM | Emax [2]: 83% | EC50 [3]: 110 nM
SMILES: NCCn1cc(S(=O)(=O)c2cccc(C(F)(F)F)c2)c2cccnc21

Ki [1]: 1.6 nM | Emax [2]: 65% | EC50 [3]: 63 nM
SMILES: NCCn1cc(S(=O)(=O)c2cccc3ccccc23)c2cccnc21
